Among the data in ChEMBL document CHEMBL3272327, “Hypocholesterolemic activity of 1,3-bis(substituted phenoxy)-2-propanones” (J Med Chem, 1976) are Activity, solubility and LD50 values, retold here.

SMILES strings stand for the structures.

Data set [1] deals with Rattus norvegicus. Briefly: Hypocholesterolemic activity in Sprague-Dawley rat assessed as serum cholesterol level at 10 mg/kg/day, po administered via intubation measured on day 16 by Liebermann-Burchard reaction (reference value: 100%). The format is functional.
Data set [2] concerns Rattus norvegicus. Put plainly: Hypocholesterolemic activity in Sprague-Dawley rat assessed as serum cholesterol level at 10 mg/kg/day, po administered via intubation measured on day 10 by Liebermann-Burchard reaction (reference value: 100%). The class given is functional.
In data set [3] the test system is Rattus norvegicus. Put plainly: Hypocholesterolemic activity in Sprague-Dawley rat assessed as serum cholesterol level at 10 mg/kg/day, po administered via intubation measured on day 4 by Liebermann-Burchard reaction (reference value: 100%). The format is functional.
Data set [4] concerns Rattus norvegicus. Briefly: Effect on epididymis and vas deferens weight in rat at 10 mg/kg/day administered for 16 days measured 24 hrs after last drug dosage relative to total body weight (reference value: 0.24 +/- 0.07%). The format is ADME, organism-based. The following applies: in vivo.
Data set [5] concerns Rattus norvegicus. Briefly: Effect on kidney weight in rat at 10 mg/kg/day administered for 16 days measured 24 hrs after last drug dosage relative to total body weight (reference value: 0.96 +/- 0.08%). The format is ADME, organism-based. Conditions: in vivo.
Data set [6] in a line: Solubility of the compound in 1% CMC. The format is physicochemical.
Data set [7] has as its system Rattus norvegicus. Briefly: Effect on liver weight in rat at 10 mg/kg/day administered for 16 days measured 24 hrs after last drug dosage relative to total body weight (reference value: 4.54 +/- 0.29%). The format is ADME, organism-based. The following applies: in vivo.
The nature of data set [8]: Toxicity in ip dosed CF1 mouse assessed as animal death. Conditions: in vivo. The class given is organism-based. Summed up:
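Male CF1 mice given active propanones ip over 10 mg to 6 g/kg where solubility allowed; deaths recorded to estimate LD50.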

The test system of data set [9] is Rattus norvegicus. Briefly: Uterotrophic activity in ovariectomized Sprague-Dawley rat assessed as uterine weight administered for 3 days (reference value: 100 +/- 27%). The format is organism-based, Uterus. Conditions: in vivo, 72 h.
Data set [10] concerns Rattus norvegicus. Put plainly: Effect on testes weight in rat at 10 mg/kg/day administered for 16 days measured 24 hrs after last drug dosage relative to total body weight (reference value: 1.10 +/- 0.17%). The class given is ADME, organism-based, Testis. Conditions: in vivo.
Data set [11] concerns Rattus norvegicus. Briefly: Effect on vesicular gland weight in rat at 10 mg/kg/day administered for 16 days measured 24 hrs after last drug dosage relative to total body weight (reference value: 0.11 +/- 0.04%). The format is ADME, organism-based. Conditions: in vivo.
Data set [12] deals with Rattus norvegicus. Briefly: Effect on heart weight in rat at 10 mg/kg/day administered for 16 days measured 24 hrs after last drug dosage relative to total body weight (reference value: 0.43 +/- 0.10%). The format is ADME, organism-based. The following applies: in vivo.

`Cc1ccccc1OCC(=O)COc1ccccc1C`: the Activity in data set [1] is recorded as 90%; in [2], 92%; in [3], 90%.

Take `CCC(=O)c1ccc(OCC(=O)CCl)cc1`: the Activity in data set [1] is 90%; in data set [2] it was 89%; in [3], 79%.

The LD50 is the dose expected to kill half of the subjects tested. For `CCc1ccc(OCC(=O)COc2ccc(CC)cc2)cc1`, the Activity was 0.27% in data set [4]; 0.87% in [5]; 4.28% in data set [7]; 64% in data set [1]; 60% in data set [2]; 70% in data set [3]. In addition, the Activity in [9] is given as 62%; in data set [10] it was 1.14%; in data set [11], 0.15%. For the same compound, the solubility result in data set [6] was “Insoluble”. In addition, in data set [8], the LD50 was above 3000 mg/kg.

On to `O=C(COc1ccc(F)cc1)COc1ccc(F)cc1`, for which the Activity was found to be 82% in data set [1], 87% in [2] and 88% in [3].

Turning to `O=C(COCc1ccc(Cl)cc1)COCc1ccc(Cl)cc1`, the Activity amounted to 92% in data set [1], 88% in data set [2] and 106% in [3].

In the case of `Cc1cc(OCC(=O)COc2cc(C)c(Cl)c(C)c2)cc(C)c1Cl`, the Activity worked out at 0.27% in data set [4]; 1.02% in data set [5]; 4.66% in data set [7]; 61% in [1]; 70% in data set [2]; 78% in data set [3]. Moreover, the values for the Activity in [9], in data set [10] and in data set [11] were 83%, 0.91% and 0.1%, respectively. Also, the solubility entry in data set [6] is given as “Insoluble”. Moreover, the LD50 in data set [8] is above 6000 mg/kg.

Take `CC(C)(C)c1ccc(OCC(=O)COc2ccc(C(C)(C)C)cc2)cc1`: the Activity in data set [1] was 83%; in [2], 95%; in data set [3] it was 87%.

For the compound `O=C(COc1cc(Cl)c(Cl)cc1Cl)COc1cc(Cl)c(Cl)cc1Cl`, the results for the Activity in data set [1], in [2] and in data set [3] were 97%, 82% and 94%, respectively.

Turning to `Cc1ccc(CCC(=O)CCc2ccc(C)cc2)cc1`, the results for the Activity in data set [1], in data set [2] and in data set [3] were 96%, 86% and 91%, respectively.

Take `CCCCCCCCCCCCCCCCOCC(=O)COCCCCCCCCCCCCCCCC`: the Activity in data set [1] stood at 91%; in data set [2], 89%; in data set [3] it was 88%.

Regarding `O=C(CSc1ccccc1)CSc1ccccc1`, the Activity was 79% in data set [1], 101% in data set [2] and 96% in data set [3].

Consider `O=C(COc1ccccc1Cl)COc1ccccc1Cl`, for which the Activity in data set [4] was found to be 0.27%; in [5], 1.02%; in data set [7], 4.66%; in data set [1], 70%; in [2], 69%; in data set [3], 69%. Moreover, the Activity was found to be 1.21% in data set [10] and 0.23% in data set [11].

Regarding `O=C(COc1cccc(Cl)c1)COc1cccc(Cl)c1`, the values for the Activity in data set [1], in data set [2] and in data set [3] were 84%, 91% and 97%, respectively.

`Cc1cccc(OCC(=O)COc2cccc(C)c2)c1`: the Activity in data set [1] was 97%; in data set [2], 119%; in [3], 115%.

For the compound `C#C[C@]1(O)CC[C@H]2[C@@H]3CCc4cc(O)ccc4[C@H]3CC[C@@]21C` [ETHINYL ESTRADIOL], in [9], the Activity amounted to 231%.

`COc1ccccc1OCC(=O)COc1ccccc1OC`: the Activity came out at 79% in [1], 83% in [2] and 102% in data set [3].

As to `O=C(COc1ccc(I)cc1)COc1ccc(I)cc1`, the Activity in data set [1] turned out to be 93%; in data set [2] it was 103%; in data set [3], 100%.

Consider `O=C(CS(=O)(=O)c1ccc(Cl)cc1)CS(=O)(=O)c1ccc(Cl)cc1`, for which the Activity in data set [1] is 91%; in [2], 86%; in data set [3], 82%.

On to `O=C(COc1ccc(Br)cc1)COc1ccc(Br)cc1`, for which the Activity in data set [1] is 85%; in data set [2] it was 85%; in data set [3] it was 74%.

As to `O=C(COc1ccccc1)COc1ccccc1`, the figures for the Activity in data set [1], in data set [2] and in data set [3] were 90%, 87% and 104%, respectively.

For `CCOc1ccc(OCC(=O)COc2ccc(OCC)cc2)cc1`, the results for the Activity in [1], in data set [2] and in data set [3] were 85%, 96% and 77%, respectively.

As to `CCOC(=O)C(C)(C)Oc1ccc(Cl)cc1` [CLOFIBRATE], the Activity in data set [1] is 106%; in data set [2], 98%; in data set [3], 111%.

In the case of `CC(=O)C(O)(Cc1ccccc1)Cc1ccccc1`, the Activity is on record as 84% in data set [1], 77% in data set [2] and 88% in data set [3].

Consider `Cc1ccc(/C=C/C(=O)/C=C/c2ccc(C)cc2)cc1`, for which the Activity in data set [1] is on record as 96%; in data set [2], 83%; in data set [3], 94%.

For the compound `Cc1ccc(OCC(=O)C(O)(Cc2ccccc2)Cc2ccccc2)cc1`, the Activity in [1] is 70%; in data set [2] it was 72%; in data set [3] it was 80%.

With `CCCc1ccc(OCC(=O)COc2ccc(CCC)cc2)cc1`, the Activity was determined as 78% in data set [1], 88% in data set [2] and 94% in data set [3].

As for `Cc1ccc(OCC(=O)COc2ccc(Cl)cc2)cc1`, the Activity was 75% in [1], 84% in data set [2] and 108% in data set [3].

As to `COc1ccc(OCC(=O)COc2ccc(OC)cc2)cc1`, the Activity in [4] was determined as 0.22%; in data set [12], 0.54%; in data set [5] it was 1.04%; in data set [7], 4.73%; in data set [1], 60%; in data set [2] it was 51%. In addition, the Activity in [3] is given as 76%; in data set [9], 70%; in data set [10] it was 1.22%; in [11], 0.11%. Also, the LD50 in [8] was determined as 6000 mg/kg.

For the compound `O=C(CSc1ccc(Cl)cc1)CSc1ccc(Cl)cc1`, the Activity in data set [4] stood at 0.25%; in data set [5] it was 0.94%; in [7], 4.53%; in data set [1] it was 66%; in [2], 73%; in data set [3], 70%. The Activity turned out to be 86% in data set [9], 1.13% in data set [10] and 0.12% in [11]. In data set [6], the solubility entry is “Insoluble”. In addition, the LD50 in data set [8] was above 3000 mg/kg.

For `COc1ccc(OCC(=O)COc2ccc(Cl)cc2)cc1`, the Activity is listed as 84% in data set [1], 88% in data set [2] and 102% in data set [3].
